{
  "source": "ChEMBL document CHEMBL3244396",
  "about": "“Synthesis and antileukemic activity of 5-substituted 2,3-dihydro-6,7-bis(hydroxymethyl)-1H-pyrrolizine diesters” (J Med Chem, 1977)",
  "key": {"P388 [1]": {"system": "P388", "experiment": "Antitumor activity against mouse P388 cells allografted in female BDF1 mouse assessed as disease cures by measuring 30-days host survival at 25 mg/kg, ip administered daily for 9 days as Klucel suspension starting 24 hrs after tumor inoculation relative to control", "format": "functional", "conditions": "route intraperitoneal", "outline": "(§1)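 P388 leukemia given as an ascitic fluid cell inoculum, ip, to mice of the strain and sex in each line. Nine daily ip doses were given in a Klucel (hydroxypropylcellulose) suspension, starting 24 h after inoculation. Read-out is median survival time as %T/C, with >125 taken as significant; a \"cure\" means 30-day survival.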"}, "L1210 [2]": {"system": "L1210", "experiment": "Antileukemic activity against mouse L1210 cells allografted in female BDF1 mouse assessed as change in body weight at 50 mg/kg, ip administered daily for 9 days as Klucel suspension starting 24 hrs after tumor inoculation", "format": "functional", "conditions": "route intraperitoneal", "outline": "(§2)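 Ascitic fluid carrying L1210 cells was inoculated ip. Compound was given ip as a Klucel (hydroxypropylcellulose) suspension in nine daily doses, starting 24 h after inoculation. Body-weight difference (treated minus control) was recorded on day 5. Survival was scored as %T/C of mean survival time.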"}, "Mus musculus [3]": {"system": "Mus musculus", "experiment": "Toxicity in female BDF1 mouse allografted with mouse L1210 cells assessed as animal survival at 100 mg/kg, ip administered daily for 9 days as Klucel suspension starting 24 hrs after tumor inoculation measured on fifth day", "format": "organism-based", "design": "dose 100 mg/kg, route intraperitoneal", "conditions": "in vivo", "outline": "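Female BDF1 mice bearing ip ascitic L1210 inoculum got nine daily ip doses in a Klucel suspension, starting 24 h after tumor inoculation. Toxicity was scored as toxicity-day survivors out of the group, recorded on the fifth day. Animal weight difference (T − C) was also tabulated.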"}, "P388 [4]": {"system": "P388", "experiment": "Antitumor activity against mouse P388 cells allografted in female BDF1 mouse assessed as disease cures by measuring 30-days host survival at 12.5 mg/kg, ip administered daily for 9 days as Klucel suspension starting 24 hrs after tumor inoculation relative to control", "format": "functional", "conditions": "route intraperitoneal", "outline": "as §1"}, "L1210 [5]": {"system": "L1210", "experiment": "Antileukemic activity against mouse L1210 cells allografted in female BDF1 mouse assessed as host mean survival time at 100 mg/kg, ip administered daily for 9 days as Klucel suspension starting 24 hrs after tumor inoculation relative to control", "format": "functional", "conditions": "route intraperitoneal", "outline": "(§3)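 L1210 leukemia given as an ascitic fluid cell inoculum, ip, to mice of the strain and sex in each line. Test material was given ip for nine daily doses starting 24 h after inoculation, in a Klucel (hydroxypropylcellulose) suspension. Read-out is mean survival time as %T/C versus controls, with >125 taken as significant.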"}, "P388 [6]": {"system": "P388", "experiment": "Antitumor activity against mouse P388 cells allografted in female CDF1 mouse assessed as disease cures by measuring 30-days host survival at 50 mg/kg, ip administered daily for 9 days as Klucel suspension starting 24 hrs after tumor inoculation relative to control", "format": "functional", "conditions": "route intraperitoneal", "outline": "as §1"}, "P388 [7]": {"system": "P388", "experiment": "Antitumor activity against mouse P388 cells allografted in female CDF1 mouse assessed as disease cures by measuring 30-days host survival at 6.25 mg/kg, ip administered daily for 9 days as Klucel suspension starting 24 hrs after tumor inoculation relative to control", "format": "functional", "conditions": "route intraperitoneal", "outline": "as §1"}, "P388 [8]": {"system": "P388", "experiment": "Antitumor activity against mouse P388 cells allografted in female CDF1 mouse assessed as change in body weight at 200 mg/kg, ip administered daily for 9 days as Klucel suspension starting 24 hrs after tumor inoculation", "format": "functional", "conditions": "route intraperitoneal", "outline": "(§4)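 Ascitic fluid carrying P388 cells was inoculated ip. Compound was given ip in nine daily doses, starting 24 h after inoculation, in Klucel (hydroxypropylcellulose) suspension or in saline with Tween-80. Body-weight difference (treated minus control) was recorded on day 5. Survival was scored as %T/C of median survival time, and 30-day survival counted as cure.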"}, "L1210 [9]": {"system": "L1210", "experiment": "Antileukemic activity against mouse L1210 cells allografted in female BDF1 mouse assessed as host mean survival time at 50 mg/kg, ip administered daily for 9 days as Klucel suspension starting 24 hrs after tumor inoculation relative to control", "format": "functional", "conditions": "route intraperitoneal", "outline": "as §3"}, "L1210 [10]": {"system": "L1210", "experiment": "Antileukemic activity against mouse L1210 cells allografted in female BDF1 mouse assessed as change in body weight at 200 mg/kg, ip administered daily for 9 days as Klucel suspension starting 24 hrs after tumor inoculation", "format": "functional", "conditions": "route intraperitoneal", "outline": "as §2"}, "P388 [11]": {"system": "P388", "experiment": "Antitumor activity against mouse P388 cells allografted in female CDF1 mouse assessed as change in body weight at 6.25 mg/kg, ip administered daily for 9 days as Klucel suspension starting 24 hrs after tumor inoculation", "format": "functional", "conditions": "route intraperitoneal", "outline": "as §4"}, "Mus musculus [12]": {"system": "Mus musculus", "experiment": "Toxicity in female CDF1 mouse allografted with mouse P388 cells assessed as animal survival at 50 mg/kg, ip administered daily for 9 days as Klucel suspension starting 24 hrs after tumor inoculation", "format": "organism-based", "design": "dose 50 mg/kg, route intraperitoneal", "conditions": "in vivo", "outline": "(§5)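 P-388 leukemia ascitic fluid inoculated ip. Compound given ip as a suspension in Klucel (hydroxypropylcellulose), once daily for nine doses beginning 24 h post-inoculation. Acute toxicity assessed as toxicity-day survivors per group. Survival was followed up to 30 days, with 30-day survival counted as \"cure\". Follows NCI screening protocols.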"}, "Mus musculus [13]": {"system": "Mus musculus", "experiment": "Toxicity in female BDF1 mouse allografted with mouse P388 cells assessed as animal survival at 25 mg/kg, ip administered daily for 9 days as Klucel suspension starting 24 hrs after tumor inoculation", "format": "organism-based", "design": "dose 25 mg/kg, route intraperitoneal", "conditions": "in vivo", "outline": "as §5"}, "P388 [14]": {"system": "P388", "experiment": "Antitumor activity against mouse P388 cells allografted in female CDF1 mouse assessed as change in body weight at 50 mg/kg, ip administered daily for 9 days as Klucel suspension starting 24 hrs after tumor inoculation", "format": "functional", "conditions": "route intraperitoneal", "outline": "as §4"}, "P388 [15]": {"system": "P388", "experiment": "Antitumor activity against mouse P388 cells allografted in female CDF1 mouse assessed as change in body weight at 100 mg/kg, ip administered daily for 9 days as Klucel suspension starting 24 hrs after tumor inoculation", "format": "functional", "conditions": "route intraperitoneal", "outline": "as §4"}, "Mus musculus [16]": {"system": "Mus musculus", "experiment": "Toxicity in female CDF1 mouse allografted with mouse P388 cells assessed as animal survival at 3.13 mg/kg, ip administered daily for 9 days as Klucel suspension starting 24 hrs after tumor inoculation", "format": "organism-based", "design": "dose 3.13 mg/kg, route intraperitoneal", "conditions": "in vivo", "outline": "as §5"}, "Mus musculus [17]": {"system": "Mus musculus", "experiment": "Toxicity in female CDF1 mouse allografted with mouse P388 cells assessed as animal survival at 6.25 mg/kg, ip administered daily for 9 days as Klucel suspension starting 24 hrs after tumor inoculation", "format": "organism-based", "design": "dose 6.25 mg/kg, route intraperitoneal", "conditions": "in vivo", "outline": "as §5"}, "Mus musculus [18]": {"system": "Mus musculus", "experiment": "Toxicity in female BDF1 mouse allografted with mouse L1210 cells assessed as animal survival at 200 mg/kg, ip administered daily for 9 days as Klucel suspension starting 24 hrs after tumor inoculation measured on fifth day", "format": "organism-based", "design": "dose 200 mg/kg, route intraperitoneal", "conditions": "in vivo", "outline": "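L1210 leukemia passaged as ascitic fluid and inoculated ip. Test agent given ip as a Klucel (hydroxypropylcellulose) suspension, nine daily doses starting 24 h after tumor inoculation. Acute toxicity read as toxicity-day survivors per group (out of 6), recorded on day 5. Animal weight difference T − C was also recorded. Follows NCI screening protocols.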"}, "Mus musculus [19]": {"system": "Mus musculus", "experiment": "Toxicity in female BDF1 mouse allografted with mouse P388 cells assessed as animal survival at 12.5 mg/kg, ip administered daily for 9 days as Klucel suspension starting 24 hrs after tumor inoculation", "format": "organism-based", "design": "dose 12.5 mg/kg, route intraperitoneal", "conditions": "in vivo", "outline": "as §5"}, "P388 [20]": {"system": "P388", "experiment": "Antitumor activity against mouse P388 cells allografted in female CDF1 mouse assessed as change in body weight at 3.13 mg/kg, ip administered daily for 9 days as Klucel suspension starting 24 hrs after tumor inoculation", "format": "functional", "conditions": "route intraperitoneal", "outline": "as §4"}, "L1210 [21]": {"system": "L1210", "experiment": "Antileukemic activity against mouse L1210 cells allografted in female BDF1 mouse assessed as change in body weight at 100 mg/kg, ip administered daily for 9 days as Klucel suspension starting 24 hrs after tumor inoculation", "format": "functional", "conditions": "route intraperitoneal", "outline": "as §2"}, "P388 [22]": {"system": "P388", "experiment": "Antitumor activity against mouse P388 cells allografted in female BDF1 mouse assessed as change in body weight at 12.5 mg/kg, ip administered daily for 9 days as Klucel suspension starting 24 hrs after tumor inoculation", "format": "functional", "conditions": "route intraperitoneal", "outline": "as §4"}, "[23]": {"experiment": "Cytotoxicity against human 9KB cells treated as ethanol solution", "format": "functional", "conditions": "read-out: ED50 (the source's name)", "outline": "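Compound applied as an ethanol solution; activity read out as ED50 under the general screening protocol.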"}, "P388 [24]": {"system": "P388", "experiment": "Antitumor activity against mouse P388 cells allografted in female CDF1 mouse assessed as disease cures by measuring 30-days host survival at 3.13 mg/kg, ip administered daily for 9 days as Klucel suspension starting 24 hrs after tumor inoculation relative to control", "format": "functional", "conditions": "route intraperitoneal", "outline": "as §1"}, "P388 [25]": {"system": "P388", "experiment": "Antitumor activity against mouse P388 cells allografted in female BDF1 mouse assessed as change in body weight at 25 mg/kg, ip administered daily for 9 days as Klucel suspension starting 24 hrs after tumor inoculation", "format": "functional", "conditions": "route intraperitoneal", "outline": "as §4"}},
  "data": [
    {"compound": "CNC(=O)OCc1c(COC(=O)NC)c(-c2ccc(Cl)cc2)n2c1CCC2", "values": [
      {"measurement": "T/C", "setting": "P388 [1]", "value": 135, "unit": "%"},
      {"measurement": "Activity", "setting": "L1210 [2]", "value": -2.6, "unit": "g"},
      {"measurement": "Activity", "setting": "Mus musculus [3]", "value": "Non-toxic"},
      {"measurement": "T/C", "setting": "P388 [4]", "value": 129, "unit": "%"},
      {"measurement": "T/C", "setting": "L1210 [5]", "value": 107, "unit": "%"},
      {"measurement": "T/C", "setting": "P388 [6]", "value": 104, "unit": "%"},
      {"measurement": "T/C", "setting": "P388 [7]", "value": 150, "unit": "%"},
      {"measurement": "Activity", "setting": "P388 [8]", "value": 0.5, "unit": "g"},
      {"measurement": "T/C", "setting": "L1210 [9]", "value": 112, "unit": "%"},
      {"measurement": "Activity", "setting": "L1210 [10]", "value": -2.8, "unit": "g"},
      {"measurement": "Activity", "setting": "P388 [11]", "value": 0.2, "unit": "g"},
      {"measurement": "Activity", "setting": "Mus musculus [12]", "value": "Non-toxic"},
      {"measurement": "Activity", "setting": "Mus musculus [13]", "value": "Non-toxic"},
      {"measurement": "Activity", "setting": "P388 [14]", "value": -2.5, "unit": "g"},
      {"measurement": "Activity", "setting": "P388 [15]", "value": -0.9, "unit": "g"},
      {"measurement": "Activity", "setting": "Mus musculus [16]", "value": "Non-toxic"},
      {"measurement": "Activity", "setting": "Mus musculus [17]", "value": "Non-toxic"},
      {"measurement": "Activity", "setting": "Mus musculus [18]", "value": "Toxic"},
      {"measurement": "Activity", "setting": "Mus musculus [19]", "value": "Non-toxic"},
      {"measurement": "Activity", "setting": "P388 [20]", "value": -0.6, "unit": "g"},
      {"measurement": "Activity", "setting": "L1210 [21]", "value": -3.8, "unit": "g"},
      {"measurement": "Activity", "setting": "P388 [22]", "value": -0.2, "unit": "g"},
      {"measurement": "EC50", "setting": "[23]", "value": 2.3, "unit": "µg/mL"},
      {"measurement": "T/C", "setting": "P388 [24]", "value": 127, "unit": "%"},
      {"measurement": "Activity", "setting": "P388 [25]", "value": -0.8, "unit": "g"}
    ]}
  ]
}
